Screens (PubChem BioAssay)
A selection: hits, their analogues and other compounds. The true share with any hit is near 4.3%.
Yeast life ext = yeast lifespan extension; AID 775; 0.68% of 130,000 active; inhibition of the nicotinamide effect, % at 10 µM; S. cerevisiae growth with nicotinamide, OD615; deaD strain in restrictive glucose medium;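 active = inhibition above a set limit, placed 3 SD over the median of all compounds, cut at about 26% in these data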;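 note: 0% = nicotinamide-treated wells and 100% = cells grown without nicotinamide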
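assay system = DeaD-strain S. cerevisiae | measured by = absorbance at 615 nm | probe or stimulus = nicotinamide 1.5 mM | buffer or medium = CSMM-D glucose medium, restrictive | times = 48 h at 30 °C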
WT yeast gro inh = growth inhibition of WT yeast, mitochondrial fusion screen | mitochondrial fusion phenotypic screen, WT strain | inhibition, % at 10 µM | 2.1% of 190,000 active | AID 1362; in the data active = inhibition above about 58%; tested in S. cerevisiae
Yeast growth inh = yeast BB579 growth reduction in restrictive medium; S. cerevisiae BB579 growth, OD615, 48 h; inhibition, % at 10 µM; 0.51% of 140,000 active; AID 804;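 active = inhibition above a set limit, 3 SD over the mean compound inhibition, cut at about 44% in these data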
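Assay system: S. cerevisiae DeaD strain BB579 yeast. Medium: CSMM-D restrictive synthetic medium containing dextrose (glucose). Times: 4 h cell preincubation, 48 h compound exposure, 30 °C humidified. Signal: OD615 turbidity measurement. Benchmarks: positive control amphotericin B 10 µg/mL.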
RAM inhibit = yeast RAM network inhibition; AID 868; inhibition, % at 50 µM; S. cerevisiae dse1pr::URA3 reporter, 5-FOA growth OD615, 2 d; analog-sensitive cbk1-as2 kinase mutant strain; 1.8% of 190,000 active;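 active = inhibition above a set limit, 3 SD over mean compound inhibition, cut at about 8.4% in these data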;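 note: 0% = DMSO-only wells with no growth and 100% = 10 µM 1-NA-PP1 full growth; inhibition rescues growth on 5-FOA so higher OD means more RAM inhibition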
* = called active by the depositor; / = no result given.

SMILES	Yeast life ext	WT yeast gro inh	Yeast growth inh	RAM inhibit
CC(=O)c1cccc(NC(=O)C(=O)Nc2cccc3ccccc23)c1	/	4	/	6
Cc1cc(C(c2nnnn2Cc2ccccc2)N2CCOCC2)c(C)n1-c1ccc2c(c1)OCO2 (centres undefined)	-1	-60	-83	3
CCOc1ccc(Br)cc1-c1noc(-c2cccs2)n1	-19	4	-33	8.8*
COc1ccccc1NC(=O)c1ccc2c(c1)nnn2C	/	-20	/	2
COc1cc(NC(=O)c2ccc([N+](=O)[O-])o2)ccc1NC(=O)c1cccs1	/	95*	/	6
Cc1ccc(-c2nc(NCc3ccco3)n(C(=O)c3ccco3)n2)cc1	/	9	/	7
CC(C)COc1ccc(C/C(N)=N/n2cnnc2)cc1	/	-4	/	0
CC(C)c1ccccc1NC(=O)C1CN(S(=O)(=O)c2ccccc2)CCN1S(=O)(=O)c1ccccc1 (centres undefined)	2	-13	-29	8.6*
CC(c1nccs1)N(C)C(=O)CCc1nnc(CCc2ccccc2)o1 (centres undefined)	/	2	/	0
CC1CC2c3cccc(C(=O)O)c3C(=O)N2c2ccc(Cl)cc21 (centres undefined)	/	-9	/	3
O=c1c2sccc2nc(SCc2cc(=O)n3ccccc3n2)n1Cc1ccccn1	/	-10	/	2
CCN1CCN(CC(=O)Nc2ccc(Cl)c(S(=O)(=O)N(C)C)c2)CC1	/	-40	/	1
O=C(CC(Nc1ccc(F)cc1)c1ccccc1)c1ccccc1 (centres undefined)	-2	78*	-30	1
COc1ccc(/C=N/Nc2nnc(Cc3ccc(OC)c(OC)c3)c(=O)[nH]2)cc1OC	4	-10	-18	9.7*
O=C(OCc1ccc2c(c1)OCO2)c1ccc(S(=O)(=O)N2CCCC2)cc1	-10	22	-45	1
Cc1sc2nc(CN(Cc3cccs3)C(=O)NC3CCCCC3)[nH]c(=O)c2c1C	0	66*	-12	3
CC(C)Nc1nc(NC(C)C)nc(SCCOC(=O)Nc2ccc(Cl)cc2Cl)n1	-2	66*	-13	2
O=C(c1ccccc1)n1ccc(-c2cnc(-c3ccccc3)s2)n1	-1	3	-15	7
Cc1ccc(-n2c(N)c(C#N)c(-c3ccccc3)c(C#N)c2=O)cc1	-19	70*	-43	1
COC(=O)c1ccccc1NC(=S)NC(=O)COc1ccc(C(C)C)cc1	3	-4	-25	9.2*
Cc1ccc(C)c(-c2cc(C(=O)Nc3nccs3)c3ccccc3n2)c1	-2	61*	-21	0
Cc1nc(NC(=O)COC(=O)CCS(=O)(=O)c2ccccc2Cl)c(Cl)cc1Cl	-12	61*	-23	2
O=C(CN(c1ccccc1)S(=O)(=O)c1ccccc1)NCCSCc1ccco1	-7	-19	-33	1
CCOc1ccc(-c2noc(-c3ccncc3)n2)cc1OCC	-15	-6	-15	1
N/C(Cc1ccc(Cl)cc1Cl)=N\OC(=O)c1cccs1	-19	29	100*	-1
SMILES	Yeast life ext	WT yeast gro inh	Yeast growth inh	RAM inhibit
COc1c(OC(C)=O)ccc(/C=C/c2ccc3ccccc3n2)c1[N+](=O)[O-]	-20	68*	-45	0
Cc1cc(N=Cc2c(O)ccc3ccccc23)no1	43*	0	-13	0
CCOC(=O)c1c(-c2ccccc2)csc1NC(=O)CSc1nnnn1C	-16	16	-38	8
Cc1ccc2nc(-c3ccccc3)cc(C(=O)N3CCc4ccccc4C3)c2c1	-4	11	-11	4
COc1ccc(-c2cnn3c(N)c(S(=O)(=O)C(C)(C)C)cnc23)cc1	30*	12	-2	0
Cc1ccc(S(=O)(=O)N(Cc2ccccc2)c2ccccc2C(=O)NCc2ccco2)cc1	19	3	-54	9.0*
Cc1cccc2nc(-c3ccccc3)nc(N3CCC(O)(c4ccc(Cl)cc4)CC3)c12	8	68*	-31	-1
C#CC(C)(C)NC(=O)c1sccc1Oc1ccc(F)cc1[N+](=O)[O-]	/	6	/	1
O=c1oc2ccccc2c(N2CCCC2)c1CN1CCCC1	-9	-7	86*	0
O=C(Nc1ccccc1-c1nc2ccccc2s1)C1=COCCO1	0	-17	-50	3
Cc1c(NC(=O)CN2CCN(c3ccc(F)cc3)CC2)c(=O)n(-c2ccccc2)n1C	/	3	/	3
COCCNC(=O)c1cccc(Nc2nc(-c3ccccc3)c3cc(Cl)ccc3n2)c1	-2	61*	-20	5
CC(C)(C)N1C(=O)c2ccc(C(=O)Nc3ccc(-c4nc5ccccc5[nH]4)cc3)cc2C1=O	0	15	-22	4
Cc1ccc(S(=O)(=O)NCCC(=O)NC2CCCC2)cc1	-3	32	-13	3
CCCCNC(=S)Nc1ccccc1Cc1ccccc1	/	73*	/	1
CC(Oc1ccc(-c2ccccc2)c(F)c1)c1ccn(S(=O)(=O)c2ccc(Cl)cc2)n1 (centres undefined)	12	0	-73	8
COC(=O)c1c(NC(=O)Cc2cccs2)sc(C(=O)N2CCCCC2)c1C	29*	-26	-36	10*
O=[N+]([O-])c1ccc(N2CCN(C(=S)NCc3ccc(Cl)cc3)CC2)cc1	/	36	/	9.3*
COc1ccc(CCNCC2C(Oc3ccc(Cl)cc3)C(=O)N2c2ccccc2C)cc1OC (centres undefined)	/	45	/	0
COc1ccc(OC)c(-c2cc(C(=O)Nc3c(C)nn(Cc4ccccc4)c3C)no2)c1	-5	60*	-27	4
Clc1ccc(/C=C/c2nc3ccccc3[nH]2)c(Cl)c1	-30	9	-36	2
COc1ccccc1NC(=O)CCSc1nc(C)cc(C)n1	/	9	/	0
Cc1onc(C(=O)NC(C)c2ccccc2)c1[N+](=O)[O-] (centres undefined)	/	0	/	1
CC(=O)N(C)c1nnc(-c2cnccn2)s1	-16	74*	1	0
CC(C)Oc1ccc(C(=O)Nc2cccc3cccnc23)cc1	/	59*	/	7
CC1CC(C)CN(c2ccc(-n3cnnn3)cc2[N+](=O)[O-])C1 (centres undefined)	-24	21	-52	1
Cc1cc(NC(=O)CCS(=O)(=O)c2nc(-c3ccccc3)cc(C(F)(F)F)n2)no1	/	5	-22	2
CCc1cccc(CC)c1NC(=S)NCC(c1cccnc1)N(C)C (centres undefined)	/	-5	/	1
COc1ccc(N(C)S(=O)(=O)c2cccc(C(=O)NC3CCCC3)c2)cc1	/	-21	/	0
CN(C(=O)n1cnc2ccccc21)c1ccccc1	2	-31	-15	0
